In ChEMBL document CHEMBL1145035, “Design of selective peptidomimetic agonists for the human orphan receptor BRS-3” (J Med Chem, 2003):
Activity calls are given as the source filed them. No cut-off for these calls is given here. Square brackets hold non-standard residues; d marks the D form. Peptide text beside a SMILES is read from it. * marks the point of attachment. NHPhenethyl = c1ccc(CCN*)cc1; Nle = CCCC[C@H](N)C(=O)O; PhAc = O=C(Cc1ccccc1)*; βAla = NCCC(=O)O

Legend:
[1] = Emax
[2] = molecular target: T1, Bombesin receptor subtype-3 (Homo sapiens, UniProt P32247); assay: Effective concentration required against human bombesin receptor 3 (BRS-3) in CHO cells by using FLIPR assay.; format: functional, cell-based
T1 sequence (P32247 whole entry): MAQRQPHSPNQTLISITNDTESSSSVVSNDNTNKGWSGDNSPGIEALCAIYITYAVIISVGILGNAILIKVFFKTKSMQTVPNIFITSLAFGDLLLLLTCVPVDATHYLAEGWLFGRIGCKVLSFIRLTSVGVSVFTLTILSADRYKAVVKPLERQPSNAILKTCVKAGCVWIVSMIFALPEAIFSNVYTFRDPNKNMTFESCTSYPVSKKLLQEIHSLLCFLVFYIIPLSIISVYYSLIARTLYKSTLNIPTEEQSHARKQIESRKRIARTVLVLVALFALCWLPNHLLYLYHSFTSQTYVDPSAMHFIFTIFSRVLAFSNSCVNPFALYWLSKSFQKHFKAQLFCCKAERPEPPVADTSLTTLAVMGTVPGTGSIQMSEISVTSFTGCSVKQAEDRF

[3] = molecular target: T2, Gastrin-releasing peptide receptor (Homo sapiens, UniProt P30550); assay: Effective concentration required against gastrin releasing peptide receptor (GRP-R) in CHO cells by using FLIPR assay; format: functional, cell-based
Target sequence in this assay (P30550 whole entry): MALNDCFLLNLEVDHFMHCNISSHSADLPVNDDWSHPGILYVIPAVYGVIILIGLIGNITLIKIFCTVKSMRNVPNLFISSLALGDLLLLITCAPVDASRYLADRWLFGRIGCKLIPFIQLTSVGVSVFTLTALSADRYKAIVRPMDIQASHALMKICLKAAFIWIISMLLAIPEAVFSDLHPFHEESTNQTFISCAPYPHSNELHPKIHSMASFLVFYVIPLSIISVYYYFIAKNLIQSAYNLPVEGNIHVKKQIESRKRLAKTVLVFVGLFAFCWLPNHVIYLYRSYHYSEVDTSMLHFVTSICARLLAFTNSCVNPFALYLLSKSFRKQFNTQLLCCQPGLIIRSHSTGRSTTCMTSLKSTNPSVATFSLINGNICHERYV

Neuromedin-B receptor [4] = molecular target: T3, Neuromedin-B receptor (Homo sapiens, UniProt P28336); assay: (§1) Effective concentration required against nueromedin B receptor (NMB-R) in CHO cells by using FLIPR assay; format: functional, cell-based
How it was run: (§2)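 Intracellular Ca2+ mobilization was read by FLIPR in CHO cells transfected with the human receptor. NMB was the reference for NMB-R and GRP for GRP-R. EC50 values (±SEM) come from independent concentration–response curves, 4 to 30 per compound depending on the series.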
Target sequence in this assay (P28336 whole entry): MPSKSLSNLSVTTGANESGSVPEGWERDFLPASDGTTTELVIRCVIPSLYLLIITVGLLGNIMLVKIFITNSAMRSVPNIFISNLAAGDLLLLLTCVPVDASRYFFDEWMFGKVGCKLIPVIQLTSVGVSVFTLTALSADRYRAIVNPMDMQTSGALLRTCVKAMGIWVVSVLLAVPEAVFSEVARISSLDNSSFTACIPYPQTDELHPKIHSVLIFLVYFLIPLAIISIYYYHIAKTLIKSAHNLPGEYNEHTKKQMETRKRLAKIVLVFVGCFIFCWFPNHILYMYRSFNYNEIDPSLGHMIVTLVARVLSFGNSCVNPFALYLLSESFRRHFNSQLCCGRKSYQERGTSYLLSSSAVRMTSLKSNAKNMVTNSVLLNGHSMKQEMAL

[5] = molecular target: T2, Gastrin-releasing peptide receptor; assay: Effective concentration required against gastrin releasing peptide receptor (GRP-R) in CHO cells by using FLIPR assay.; format: functional, cell-based; how it was run: as §2
Target sequence in this assay (P30550 whole entry, looked up): as the sequence (P30550 whole entry) above

Neuromedin-B receptor [6] = molecular target: T3, Neuromedin-B receptor; assay: Effective concentration required against nueromedin B receptor (NMB-R) in CHO cells by using FLIPR assay.; format: functional, cell-based; how it was run: as §2
Target sequence in this assay (P28336 whole entry, looked up): as the sequence (P28336 whole entry) above

Neuromedin-B receptor [7] = molecular target: T3, Neuromedin-B receptor; assay: as §1; format: functional, cell-based; remark: listed apart in the source
Target sequence in this assay (P28336 whole entry): as above

## NC(=O)CC[C@H](NC(=O)Cc1ccccc1)C(=O)N[C@@H](Cc1c[nH]c2ccccc12)C(=O)NCCc1ccccc1 (PhAc-Gln-Trp-NHPhenethyl)
[1]
  Emax: 38
[2]
  EC50: 1200 nM
[3]
  EC50: 19100 nM
Neuromedin-B receptor [4]
  EC50: 15000 nM

## O=C(CN1CCC(Cc2ccccc2)CC1)NC(Cc1c[nH]c2ccccc12)C(=O)NCCc1ccccc1 (centres undefined)
[1]
  Emax: 84
[2]
  EC50: 30 nM
[5]
  NA: inactive
Neuromedin-B receptor [6]
  NA: inactive

## O=C(CNCc1cccnc1)NC(Cc1c[nH]c2ccccc12)C(=O)NCCc1ccccc1 (centres undefined)
[1]
  Emax: 82
[5]
  NA: inactive
Neuromedin-B receptor [6]
  NA: inactive

## O=C(N/N=C/c1ccc(Cl)cc1)NC(Cc1c[nH]c2ccccc12)C(=O)NCCc1ccccc1 (centres undefined)
[1]
  Emax: 78
[2]
  EC50: 2700 nM
[5]
  NA: inactive
Neuromedin-B receptor [6]
  NA: inactive

## NC(=O)CC[C@H](NC(=O)Cc1ccc(Cl)cc1)C(=O)N[C@@H](Cc1c[nH]c2ccccc12)C(=O)NCCc1ccccc1
[1]
  Emax: 62
[2]
  EC50: 1400 nM
[3]
  EC50: 12200 nM
Neuromedin-B receptor [4]
  EC50: 18500 nM

## NC(=O)CC[C@H](NC(=O)[C@H](N)Cc1ccccc1)C(=O)N[C@@H](Cc1c[nH]c2ccccc12)C(=O)NCCc1ccccc1
[2]
  EC50: 710 nM
[5]
  NA: inactive
Neuromedin-B receptor [6]
  NA: inactive

## O=C(NNCc1ccc(Cl)cc1)NC(Cc1c[nH]c2ccccc12)C(=O)NCCc1ccccc1 (centres undefined)
[1]
  Emax: 83
[2]
  EC50: 6 nM
[5]
  NA: inactive
Neuromedin-B receptor [6]
  NA: inactive

## O=C(NNCc1ccccc1)NC(Cc1c[nH]c2ccccc12)C(=O)NCCc1ccccc1 (centres undefined)
[1]
  Emax: 81
[2]
  EC50: 15 nM
[5]
  NA: inactive
Neuromedin-B receptor [6]
  NA: inactive

## O=C(CC1NCCc2ccccc21)NNC(=O)N[C@H](Cc1c[nH]c2ccccc12)C(=O)NCCc1ccccc1 (some centres undefined)
[1]
  Emax: 91
[2]
  EC50: 19 nM
[5]
  NA: inactive
Neuromedin-B receptor [6]
  NA: inactive

## C[C@H](NC(=O)Cc1cccnc1)C(=O)N[C@@H](Cc1c[nH]c2ccccc12)C(=O)NCCc1ccccc1
[1]
  Emax: 74
[5]
  NA: inactive
Neuromedin-B receptor [6]
  NA: inactive

## C[C@H](NC(=O)Cc1ccc(Cl)cc1)C(=O)N[C@@H](Cc1c[nH]c2ccccc12)C(=O)NCCc1ccccc1
[1]
  Emax: 75
[2]
  EC50: 140 nM
[5]
  NA: inactive
Neuromedin-B receptor [6]
  NA: inactive

## C[C@H](NC(=O)CCc1ccc(Cl)cc1)C(=O)N[C@@H](Cc1c[nH]c2ccccc12)C(=O)NCCc1ccccc1
[1]
  Emax: 30
[2]
  EC50: 6400 nM
[5]
  NA: inactive
Neuromedin-B receptor [6]
  NA: inactive

## O=C(N/N=C/c1ccc(-c2cccs2)cc1)NC(Cc1c[nH]c2ccccc12)C(=O)NCCc1ccccc1 (centres undefined)
[1]
  Emax: 58
[2]
  EC50: 7900 nM
[5]
  NA: inactive
Neuromedin-B receptor [6]
  NA: inactive

## O=C(N/N=C/c1ccco1)NC(Cc1c[nH]c2ccccc12)C(=O)NCCc1ccccc1 (centres undefined)
[1]
  Emax: 94
[2]
  EC50: 1.5 nM
[5]
  NA: inactive
Neuromedin-B receptor [6]
  NA: inactive

## CSCC[C@H](NC(=O)[C@H](CC(C)C)NC(=O)[C@H](Cc1c[nH]cn1)NC(=O)CNC(=O)[C@@H](NC(=O)[C@H](C)NC(=O)[C@H](Cc1c[nH]c2ccccc12)NC(=O)[C@H](Cc1c[nH]cn1)NC(=O)[C@H](CC(N)=O)NC(=O)CNC(=O)[C@H](CCCN=C(N)N)NC(=O)[C@@H]1CCCN1C(=O)[C@H](Cc1ccc(O)cc1)NC(=O)[C@H](CCSC)NC(=O)[C@H](CCCCN)NC(=O)[C@@H](NC(=O)[C@H](CC(C)C)NC(=O)[C@@H](NC(=O)[C@@H](NC(=O)CNC(=O)CNC(=O)CNC(=O)[C@H](C)NC(=O)[C@@H]1CCCN1C(=O)[C@H](CC(C)C)NC(=O)[C@@H]1CCCN1C(=O)[C@@H](N)C(C)C)[C@@H](C)O)C(C)C)[C@@H](C)O)C(C)C)C(N)=O
[2]
  EC50: 6400 nM
[3]
  EC50: 34 nM
Neuromedin-B receptor [4]
  EC50: 3200 nM

## O=C(Cc1ccc(Cl)cc1)NNC(=O)NC(Cc1c[nH]c2ccccc12)C(=O)NCCc1ccccc1 (centres undefined)
[1]
  Emax: 89
[5]
  NA: inactive
Neuromedin-B receptor [6]
  NA: inactive

## O=C(Cc1cc2ccccc2[nH]1)NNC(=O)NC(Cc1c[nH]c2ccccc12)C(=O)NCCc1ccccc1 (centres undefined)
[1]
  Emax: 84
[5]
  NA: inactive
Neuromedin-B receptor [6]
  NA: inactive

## O=C(NNCc1ccco1)NC(Cc1c[nH]c2ccccc12)C(=O)NCCc1ccccc1 (centres undefined)
[1]
  Emax: 96
[2]
  EC50: 24 nM
[5]
  NA: inactive
Neuromedin-B receptor [6]
  NA: inactive

## C[C@H](NC(=O)CC1NCCc2ccccc21)C(=O)N[C@@H](Cc1c[nH]c2ccccc12)C(=O)NCCc1ccccc1 (some centres undefined)
[1]
  Emax: 69
[2]
  EC50: 310 nM
[5]
  NA: inactive
Neuromedin-B receptor [6]
  NA: inactive

## O=C(CNCCc1ccccc1)NC(Cc1c[nH]c2ccccc12)C(=O)NCCc1ccccc1 (centres undefined)
[1]
  Emax: 92
[5]
  NA: inactive
Neuromedin-B receptor [6]
  NA: inactive

## O=C(CNCc1ccccc1)NC(Cc1c[nH]c2ccccc12)C(=O)NCCc1ccccc1 (centres undefined)
[1]
  Emax: 87
[5]
  NA: inactive
Neuromedin-B receptor [6]
  NA: inactive

## CSCC[C@H](NC(=O)[C@H](Cc1ccccc1)NC(=O)[C@H](Cc1cnc[nH]1)NC(=O)CNC(=O)[C@@H](NC(=O)[C@H](C)NC(=O)[C@H](Cc1c[nH]c2ccccc12)NC(=O)[C@H](CC(C)C)NC(=O)[C@H](CC(N)=O)NC(=O)CN)[C@@H](C)O)C(N)=O
[2]
  EC50: 4500 nM
[3]
  EC50: 41 nM
Neuromedin-B receptor [4]
  EC50: 120 nM

## NC(=O)CC[C@H](NC(=O)CCc1ccc(Cl)cc1)C(=O)N[C@@H](Cc1c[nH]c2ccccc12)C(=O)NCCc1ccccc1
[1]
  Emax: 68
[2]
  EC50: 230 nM
[5]
  NA: inactive
Neuromedin-B receptor [6]
  NA: inactive

## C[C@H](NC(=O)Cc1ccc2c(c1)OCO2)C(=O)N[C@@H](Cc1c[nH]c2ccccc12)C(=O)NCCc1ccccc1
[1]
  Emax: 75
[2]
  EC50: 7.8 nM
[5]
  NA: inactive
Neuromedin-B receptor [6]
  NA: inactive

## O=C(Cc1cccnc1)NNC(=O)NC(Cc1c[nH]c2ccccc12)C(=O)NCCc1ccccc1 (centres undefined)
[1]
  Emax: 102
[2]
  EC50: 1.4 nM
[5]
  NA: inactive
Neuromedin-B receptor [6]
  NA: inactive

## C[C@H](NCc1ccccc1)C(=O)N[C@@H](Cc1c[nH]c2ccccc12)C(=O)NCCc1ccccc1
[1]
  Emax: 86
[2]
  EC50: 46 nM
[5]
  NA: inactive
Neuromedin-B receptor [6]
  NA: inactive

## C[C@H](NC(=O)Cc1cc2ccccc2[nH]1)C(=O)N[C@@H](Cc1c[nH]c2ccccc12)C(=O)NCCc1ccccc1
[1]
  Emax: 69
[2]
  EC50: 79 nM
[5]
  NA: inactive
Neuromedin-B receptor [6]
  NA: inactive

## C[C@H](NCc1ccc(Cl)cc1)C(=O)N[C@@H](Cc1c[nH]c2ccccc12)C(=O)NCCc1ccccc1
[1]
  Emax: 83
[2]
  EC50: 4 nM
[5]
  NA: inactive
Neuromedin-B receptor [6]
  NA: inactive

## O=C(CN1CCN(Cc2ccccc2)CC1)NC(Cc1c[nH]c2ccccc12)C(=O)NCCc1ccccc1 (centres undefined)
[1]
  Emax: 90
[2]
  EC50: 70 nM
[5]
  NA: inactive
Neuromedin-B receptor [6]
  NA: inactive

## C[C@H](NC(=O)Cc1ccccc1)C(=O)N[C@@H](Cc1c[nH]c2ccccc12)C(=O)NCCc1ccccc1 (PhAc-Ala-Trp-NHPhenethyl)
[1]
  Emax: 71
[2]
  EC50: 2.1 nM
[5]
  NA: inactive
Neuromedin-B receptor [6]
  NA: inactive

## O=C(Cc1ccccc1)NNC(=O)NC(Cc1c[nH]c2ccccc12)C(=O)NCCc1ccccc1 (centres undefined)
[1]
  Emax: 86
[5]
  NA: inactive
Neuromedin-B receptor [6]
  NA: inactive

## NC(=O)CC[C@H](NC(=O)Cc1cc2ccccc2[nH]1)C(=O)N[C@@H](Cc1c[nH]c2ccccc12)C(=O)NCCc1ccccc1
[1]
  Emax: 82
[5]
  NA: inactive
Neuromedin-B receptor [6]
  NA: inactive

## O=C(CC1NCCc2ccccc21)NNC(=O)NC(Cc1c[nH]c2ccccc12)C(=O)NCCc1ccccc1 (centres undefined)
[1]
  Emax: 95
[2]
  EC50: 9.3 nM
[5]
  NA: inactive
Neuromedin-B receptor [6]
  NA: inactive

## CCCC[C@H](NC(=O)[C@H](Cc1ccccc1)NC(=O)[C@H](Cc1cnc[nH]1)NC(=O)CCNC(=O)[C@@H](NC(=O)[C@H](C)NC(=O)[C@H](Cc1c[nH]c2ccccc12)NC(=O)[C@H](CCC(N)=O)NC(=O)[C@H](N)Cc1ccc(O)cc1)C(C)C)C(N)=O (H-[dY]QWAV[βAla]HF[Nle]-NH2)
[2]
  EC50: 151 nM
Neuromedin-B receptor [7]
  EC50: 310 nM

## C[C@H](NCCc1ccccc1)C(=O)N[C@@H](Cc1c[nH]c2ccccc12)C(=O)NCCc1ccccc1
[1]
  Emax: 82
[5]
  NA: inactive
Neuromedin-B receptor [6]
  NA: inactive

## O=C(CNCc1ccc(Cl)cc1)NC(Cc1c[nH]c2ccccc12)C(=O)NCCc1ccccc1 (centres undefined)
[1]
  Emax: 81
[5]
  NA: inactive
Neuromedin-B receptor [6]
  NA: inactive
